Where two headings read alike, the source gives them in different places. Marks after values point to notes of the source that are not given here.
Columns and labels:
[1] = type: in vivo, human; conditions: for AUC0-t / AUC0-∞ / CL/F / MRT / Vz/F / t1/2z / tmax / λ / Cmax: median (range)
Summary of the method: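 Healthy Thai adults took oral 1,000 mg AL extract capsules with 200 ml water, either once (group 1) or daily for 21 days (group 2), with 20 active recipients per group. Plasma atractylodin was measured by reversed-phase C18 HPLC (UV 340 nm, acetonitrile:water 70:30, 25 °C; LOQ 2.5 ng/ml). Cmax was read from observed data. t1/2z came from log-linear regression of at least the last three points. MRT was AUMC0-∞/AUC0-∞.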

[2] = rats, cited from earlier work
[3] = group 1, single 1,000 mg AL, all
[4] = group 1, single 1,000 mg AL, female
[5] = group 1, single 1,000 mg AL, male
[6] = group 2, daily 1,000 mg AL, day 1, all
[7] = group 2, daily 1,000 mg AL, day 1, female
[8] = group 2, daily 1,000 mg AL, day 1, male
[9] = group 2, daily 1,000 mg AL, day 21, all
[10] = group 2, daily 1,000 mg AL, day 21, female
[11] = group 2, daily 1,000 mg AL, day 21, male
[12] = intravenous 2 mg/kg body weight atractylodin
[13] = oral 30 g/kg body weight A. rhizoma
[14] = oral 40 g/kg body weight crude A. rhizoma
[15] = oral 40 g/kg body weight processed A. rhizoma

With `C/C=C/C#CC#C/C=C/c1ccco1` [atractylodin] the “plasma atractylodin after 6 h” value ([1]; all participants, both groups) was “undetectable”, the “observed Cmax, range” value ([1]; both groups, model-independent analysis) was 7.1 to 152.7 ng/mL and the AUC0-t [1, 3] was 118.27 (72.47–169.90) ng.h/ml. For the same compound, the “AUC0-∞” value [1, 3] was 123.70 (75.13–176.96) ng.h/ml, the CL/F [1, 3] was 6.68 (4.46–13.70) l/kg/h and the MRT [1, 3] was 2.42 (1.74–3.11) h. For the same compound, the Vz/F [1, 3] was 11.45 (7.06–20.17) l/kg, the t1/2z [1, 3] was 1.13 (0.78–1.48) h and the tmax [1, 3] was 1 (0.75–1.5) h. For the same compound, the λ [1, 3] was 0.62 (0.47–0.89) /h, the AUC0-t [1, 4] was 122.67 (72.47–192.85) ng.h/ml and the “AUC0-∞” value [1, 4] was 128.13 (75.13–199.88) ng.h/ml. For the same compound, the CL/F [1, 4] was 6.87 (4.48–13.70) l/kg/h, the Cmax [1, 4] was 58.65 (42.50–96.80) ng/ml and the MRT [1, 4] was 2.21 (1.70–3.74) h. The Vz/F [1, 4] was 12.11 (6.62–20.17) l/kg, the t1/2z [1, 4] was 1.18 (0.72–2.19) h and the tmax [1, 4] was 1.0 (0.75–1.0) h. The λ [1, 4] was 0.71 (0.37–0.92) /h, the AUC0-t [1, 5] was 142.14 (83.48–199.75) ng.h/ml and the “AUC0-∞” value [1, 5] was 146.88 (86.09–226.53) ng.h/ml. For the same compound, the CL/F [1, 5] was 6.29 (2.80–8.92) l/kg/h, the Cmax [1, 5] was 59.20 (41.80.50–99.30) ng/ml and the MRT [1, 5] was 2.42 (1.71–2.94) h. The Vz/F [1, 5] was 11.49 (8.35–56.42) ^a l/kg, the t1/2z [1, 5] was 1.23 (0.13–2.77) h and the tmax [1, 5] was 1.0 (0.75–2.0) h. The λ [1, 5] was 0.85 (0.29–1.10) /h, the “participants with atractylodin detected at 0.25 h” value ([1]; group 1, single 1,000 mg AL, 10 participants) was 50% and the AUC0-t [1, 6] was 93.06 (12.13–276.28) ng.h/ml. The “AUC0-∞” value [1, 6] was 112.2 (20.11–306.76) ng.h/ml, the CL/F [1, 6] was 7.33 (2.87–33.43) l/kg/h and the Cmax [1, 6] was 47.10 (7.10–129.90) ng/ml. The MRT [1, 6] was 2.60 (1.58–5.17) h, the Vz/F [1, 6] was 12.75 (4.44–61.56) l/kg and the t1/2z [1, 6] was 1.16 (0.63–3.75) h. The tmax [1, 6] was 1.0 (0.5–2.0) h, the λ [1, 6] was 0.60 (0.19–1.11) /h and the AUC0-t [1, 7] was 99.67 (42.88–276.28) ng.h/ml. The “AUC0-∞” value [1, 7] was 139.56 (70.21–248.22) ng.h/ml, the CL/F [1, 7] was 6.43 (2.87–15.00) l/kg/h and the Cmax [1, 7] was 54.35 (16.10–129.90) ng/ml. The MRT [1, 7] was 2.66 (1.70–3.99) h, the Vz/F [1, 7] was 11.97 (4.44–37.88) l/kg and the t1/2z [1, 7] was 1.36 (0.85–1.75) h. For the same compound, the λ [1, 7] was 0.52 (0.40–0.82) /h, the AUC0-t [1, 8] was 82.88 (12.13–181.08) ng.h/ml and the “AUC0-∞” value [1, 8] was 92.40 (20.11–210.23) ng.h/ml. For the same compound, the CL/F [1, 8] was 8.38 (3.77–33.43) l/kg/h, the Cmax [1, 8] was 41.90 (7.10–67.20) ng/ml and the MRT [1, 8] was 2.47 (1.58–5.17) h. The Vz/F [1, 8] was 13.96 (6.73–61.56) l/kg, the t1/2z [1, 8] was 1.09 (0.63–3.75) h and the tmax [1, 8] was 1.0 (1.0–2.0) h. The λ [1, 8] was 0.64 (0.19–1.11) /h, the “participants with atractylodin detected at 0.5 h” value ([1]; group 2, daily 1,000 mg AL, day 1, 17 participants) was 85% and the AUC0-t [1, 9] was 106.67 (40.42–259.81) ng.h/ml. The “AUC0-∞” value [1, 9] was 117.75 (48.73-269-21) ng.h/ml, the CL/F [1, 9] was 6.80 (2.95–14.82) l/kg/h and the Cmax [1, 9] was 46.95 (20.10–152.70) ng/ml. For the same compound, the MRT [1, 9] was 2.64 (1.58–4.54) h, the Vz/F [1, 9] was 12.85 (3.58–31.55) l/kg and the t1/2z [1, 9] was 1.14 (0.80–2.17) h. For the same compound, the tmax [1, 9] was 1.0 (0.5–2.0) h, the λ [1, 9] was 0.61 (0.32–0.87) /h and the AUC0-t [1, 10] was 118.05 (42.97–212.09) ng.h/ml. For the same compound, the “AUC0-∞” value [1, 10] was 145.54 (67.49–232.33) ng.h/ml, the CL/F [1, 10] was 5.93 (3.79–11.38) l/kg/h and the Cmax [1, 10] was 52.55 (20.10–152.70) ng/ml. For the same compound, the MRT [1, 10] was 2.61 (1.58–4.54) h, the Vz/F [1, 10] was 12.12 (5.11–31.55) l/kg and the t1/2z [1, 10] was 1.28 (0.80–2.17) h. The tmax [1, 10] was 1.0 (0.5–2.0) h, the λ [1, 10] was 0.54 (0.32–0.87) /h and the AUC0-t [1, 11] was 75.38 (40.42–259.81) ng.h/ml. The “AUC0-∞” value [1, 11] was 91.67 (48.73-269-21) ng.h/ml, the CL/F [1, 11] was 7.90 (2.95–14.82) l/kg/h and the Cmax [1, 11] was 44.0 (22.0–107.0) ng/ml. The MRT [1, 11] was 2.64 (1.95–3.08) h, the Vz/F [1, 11] was 13.79 (3.58–22.13) l/kg and the t1/2z [1, 11] was 1.08 (0.84–1.65) h. For the same compound, the tmax [1, 11] was 1.0 (1.0–2.0) h, the λ [1, 11] was 0.64 (0.42–0.82) /h and the “participants with atractylodin detected at 0.5 h” value ([1]; group 2, daily 1,000 mg AL, day 21, 19 participants) was 95%. The “plasma atractylodin level at 4 h” value ([1]; group 2, daily 1,000 mg AL, range) was 2.5 to 18.2 ng/mL, the “accumulation after multiple oral dosing” value ([1]; human plasma, multiple oral dosing for 21 days) was “no accumulation” and the “time by which atractylodin was cleared in plasma” value ([1]; most participants) was no more than 4 h. The “central volume of distribution (Vc)” value [2, 12] was 31.7 L/kg, the t1/2 [2, 12] was 3.3 h and the “total clearance (CL)” value [2, 12] was 110 mL/min/kg. For the same compound, the “mean maximum plasma concentration (Cmax)” value [2, 13] was 1,930 ng/ml, the “terminal elimination half-life (t1/2)” value [2, 13] was 8 h and the “time to Cmax (tmax)” value [2, 13] was 2.25 h. The CL/F [2, 14] was 111 mL/min/kg, the “mean Cmax” value [2, 14] was 625 ng/mL and the “mean residence time (MRT)” value [2, 14] was 4.8 h. The t1/2z [2, 14] was 2.38 h, the “time of Cmax” value [2, 14] was 2.2 h and the CL/F [2, 15] was 42.7 mL/min/kg. For the same compound, the MRT [2, 15] was 7.06 h, the “mean Cmax” value [2, 15] was 2,299 ng/ml and the t1/2z [2, 15] was 5.13 h. For the same compound, the tmax [2, 15] was 0.33 h.

Reference: paper PMC8240349 (Journal of Traditional and Complementary Medicine, 2021)
